# Results taken from ChEMBL document CHEMBL4052607 (J Med Chem, 2017).
# Activity calls are given as the source filed them. The calls are words filed in the database; no cut-off is given here.
# Tests used:
# D(2) dopamine receptor [1] = target: T1, D(2) dopamine receptor (Homo sapiens, UniProt P14416); assay: Agonist activity at D2 long receptor (unknown origin) expressed in CHOK1 cells assessed as beta-arrestin recruitment up to 30 uM after 90 mins by DiscoveRx PathHunter assay; assay type: cell-based
# T1 sequence (P14416 whole entry, the tested form may be a part, canonical isoform): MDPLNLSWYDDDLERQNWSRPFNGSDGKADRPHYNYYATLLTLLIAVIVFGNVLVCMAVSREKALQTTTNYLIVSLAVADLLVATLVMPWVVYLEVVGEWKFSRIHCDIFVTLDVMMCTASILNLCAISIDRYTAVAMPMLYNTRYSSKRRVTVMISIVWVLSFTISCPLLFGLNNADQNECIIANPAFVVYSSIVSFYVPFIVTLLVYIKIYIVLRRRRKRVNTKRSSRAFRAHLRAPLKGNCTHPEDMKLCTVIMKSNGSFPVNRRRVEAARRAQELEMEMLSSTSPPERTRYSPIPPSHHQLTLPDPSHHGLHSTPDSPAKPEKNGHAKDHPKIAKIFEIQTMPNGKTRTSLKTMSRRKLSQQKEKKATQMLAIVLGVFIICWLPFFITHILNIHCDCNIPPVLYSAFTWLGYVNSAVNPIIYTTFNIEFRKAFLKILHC
# Method in brief: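 Agonist mode in CHO-K1 cells expressing D2R long isoform fused to a β-galactosidase fragment, with β-arrestin-2 carrying the complementary fragment. Compound in PBS plus 0.2 μM sodium metabisulfite was preincubated 90 min at 37°C. PathHunter reagent was then added for 30 min at RT and luminescence read. RLU were normalized to the response at maximal dopamine.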
# D(2) dopamine receptor [2] = target: T1, D(2) dopamine receptor; assay: Displacement of [3H]N-methylspiperone from human D2L receptor expressed in HEK293 cell membranes after 1 hr by liquid scintillation counting analysis
# Method in brief: (§1)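 Membranes from HEK293 cells stably expressing hD2R (long) or hD3R, 10 μg protein per tube, were incubated with 0.4 nM [3H]N-methylspiperone in EBSS with 0.2 mM sodium metabisulfite. Compound was tested over 13 half-log steps, 10 μM to 10 pM, in triplicate for 1 h at RT. Nonspecific binding was set with 10 μM (+)-butaclamol. Bound ligand was collected on PEI-soaked GF/B filters and counted by scintillation. Ki came from Cheng-Prusoff, at least 3 experiments.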
# Homo sapiens = organism: Homo sapiens; assay: Selectivity ratio of Ki for human D2 receptor to Ki for human D3 receptor; method in brief: as §1
# D(3) dopamine receptor [3] = target: T2, D(3) dopamine receptor (Homo sapiens, UniProt P35462); assay: Displacement of [3H]N-methylspiperone from human D3 receptor expressed in HEK293 cell membranes after 1 hr by liquid scintillation counting analysis
# T2 sequence (P35462 whole entry): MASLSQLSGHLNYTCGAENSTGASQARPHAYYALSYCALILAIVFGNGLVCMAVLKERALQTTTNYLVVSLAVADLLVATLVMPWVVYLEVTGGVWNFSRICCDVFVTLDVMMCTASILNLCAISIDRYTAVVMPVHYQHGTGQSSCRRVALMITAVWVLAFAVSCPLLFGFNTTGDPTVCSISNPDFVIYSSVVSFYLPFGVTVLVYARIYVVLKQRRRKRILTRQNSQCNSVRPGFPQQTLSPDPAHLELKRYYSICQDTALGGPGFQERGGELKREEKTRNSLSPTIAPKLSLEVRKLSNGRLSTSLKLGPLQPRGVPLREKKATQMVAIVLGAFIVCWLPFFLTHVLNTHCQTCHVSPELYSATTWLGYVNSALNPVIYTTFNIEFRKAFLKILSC
# D(2) dopamine receptor [4] = target: T1, D(2) dopamine receptor; assay: Antagonist activity at D2 long receptor (unknown origin) expressed in CHOK1 cells assessed as inhibition of dopamine induced beta-arrestin recruitment after 90 mins by DiscoveRx PathHunter assay; assay type: cell-based
# D(3) dopamine receptor [5] = target: T2, D(3) dopamine receptor
SMILES,Activity (D(2) dopamine receptor [1]),Ki (D(2) dopamine receptor [2]),Ratio Ki (Homo sapiens),Ki (D(3) dopamine receptor [3]),Kb (D(2) dopamine receptor [4]),pKb (D(2) dopamine receptor [4]),pKb (D(3) dopamine receptor [5])
N#Cc1ccc2c(c1)CCN(CC[C@H]1CC[C@H](NC(=O)c3ccnc4ccccc34)CC1)C2,inactive,,,,,,
N#Cc1cccc(N2CCNCC2)c1,inactive,4.89 µM,8.4,0.581 µM,2.09 µM,5.68,5.42
N#Cc1ccc2c(c1)CNCC2,inactive,11.4 µM,7.5,1.52 µM,4.27 µM,5.37,5.49
